Source: the array DNA melting data of Ke et al. (doi:10.1101/2024.01.08.574731)

How the values were obtained:
[1] = folding enthalpy; higher = less favourable; fluorescence melt of hairpins on a sequencing array, two-state fit; conditions: sodium 0.088 M
Outline: (§1)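 Cy3 fluorescence of library hairpins on a sequenced MiSeq flow cell, with annealed Cy3 and quencher oligos, was imaged in 50 mM Na-HEPES pH 8.0, 25 mM NaCl in 2.5 °C steps up to 60 °C. Signals were normalised to pre-quench Cy3 and to control variants. Melting temperature and folding enthalpy came from bootstrapped two-state fits, inverse-variance combined over four replicates. Fitted temperatures were raised by 9.35 °C to match UV melts.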

[2] = melting temperature; fluorescence melt of hairpins on a sequencing array, two-state fit, raised by 9.35 °C to match UV melts; conditions: sodium 0.088 M
Outline: as §1

Row | Sequence | folding enthalpy [1] | Tm [2]
1 | GGCATGGGAAACCGTGTC (.((.((....)).)).) | -33.7 kcal/mol | 43.3 °C
2 | GGCATGGGAAACTATGCC (((((.(....).))))) | -38.9 kcal/mol | 53.6 °C
3 | GGCATGTCGAAAGACGCC (((..(((....)))))) | -25.2 kcal/mol | 52.1 °C
4 | GGCATTCCGAAAGGAGCC (((..(((....)))))) | -23.4 kcal/mol | 43.1 °C
5 | GGCATTCGAAAGAAGCC (((.(((....)))))) | -25 kcal/mol | 48.5 °C
6 | GGCATTGGAAACAATGTC (.(((((....))))).) | -31.9 kcal/mol | 48.1 °C
7 | GGCATTGGAAACAGTGCC ((((.((....)).)))) | -43 kcal/mol | 52.2 °C
8 | GGCCAAGGAAACTTGGTC (.(((((....))))).) | -35.1 kcal/mol | 53.3 °C
9 | GGCCAATCGAAAGATGCC (((..(((....)))))) | -23.9 kcal/mol | 42.9 °C
10 | GGCCACCGAAAGGTGCC (((.(((....)))))) | -15.8 kcal/mol | 60.8 °C
11 | GGCCACGAAAGTGGAGCC ((((((....)))..))) | -15.5 kcal/mol | 53.9 °C
12 | GGCCACGAAAGTGGGGCC ((((((....)))..))) | -14.2 kcal/mol | 60.3 °C
13 | GGCCACGAAAGTGGTGCC ((((((....)))..))) | -12.7 kcal/mol | 49.9 °C
14 | GGCCACGAAAGTGTGGCC ((((((....)))..))) | -33.6 kcal/mol | 68.5 °C
15 | GGCCACGAAAGTGTTGCC ((((((....)))..))) | -16.7 kcal/mol | 49.9 °C
16 | GGCCACTCGAAAGAGGCC (((..(((....)))))) | -27.7 kcal/mol | 52.3 °C
17 | GGCCAGGGAAACCTGACC ((.((((....)))).)) | -34.4 kcal/mol | 48.3 °C
18 | GGCCATACGAAAGTAGCC (((..(((....)))))) | -20.6 kcal/mol | 38.7 °C
19 | GGCCATGCGAAAGCAGCC (((..(((....)))))) | -17.1 kcal/mol | 48.4 °C
20 | GGCCCAGGAAACCAGGCC ((((..(....)..)))) | -31.6 kcal/mol | 47 °C
21 | GGCCCAGGAAACTGGACC ((.((((....)))).)) | -32.8 kcal/mol | 50.5 °C
22 | GGCCCCCGAAAGGGAGCC (((.(((....))).))) | -27.1 kcal/mol | 66.8 °C
23 | GGCCCCCGAAAGGGTGCC (((.(((....))).))) | -27.9 kcal/mol | 64.5 °C

Row | Sequence | folding enthalpy [1] | Tm [2]
24 | GGCCCCGAAAGGGTCGCC ((((((....)))..))) | -16.1 kcal/mol | 55.5 °C
25 | GGCCCCGAAAGGGTGCC ((((((....))).))) | -23.3 kcal/mol | 66.1 °C
26 | GGCCCCGCGAAAGCGGCC (((..(((....)))))) | -9.49 kcal/mol | 41 °C
27 | GGCCCGCGAAAGCGAGCC (((.(((....))).))) | -31.3 kcal/mol | 67.2 °C
28 | GGCCCGGGAAACCAGGCC ((((.((....)).)))) | -37.9 kcal/mol | 55.3 °C
29 | GGCCCGTCGAAAGACGCC (((..(((....)))))) | -8.97 kcal/mol | 37 °C
30 | GGCCCTCGAAAGAGAGCC (((.(((....))).))) | -46.6 kcal/mol | 53.3 °C
31 | GGCCGACCGAAAGGTGCC (((..(((....)))))) | -25.5 kcal/mol | 49.5 °C
32 | GGCCGACGAAAGTCCGCC (((.(((....))).))) | -39 kcal/mol | 55.1 °C
33 | GGCCGAGGAAACTCAGCC (((.(((....))).))) | -32 kcal/mol | 46.4 °C
34 | GGCCGAGGAAACTTGGCC ((((.((....)).)))) | -49.1 kcal/mol | 59.4 °C
35 | GGCCGCGAAAGCGCAGCC ((((((....)))..))) | -20.7 kcal/mol | 58.4 °C
36 | GGCCGCTCGAAAGAGGCC (((..(((....)))))) | -48.5 kcal/mol | 56.5 °C
37 | GGCCGGCGAAAGCCAGCC (((.(((....))).))) | -22.4 kcal/mol | 68.1 °C
38 | GGCCGGCGAAAGCCCGCC (((.(((....))).))) | -29.9 kcal/mol | 59.7 °C
39 | GGCCGGGGAAACCCAGCC (((.(((....))).))) | -42.6 kcal/mol | 51.7 °C
40 | GGCCGTACGAAAGTAGCC (((..(((....)))))) | -22.6 kcal/mol | 42.3 °C
41 | GGCCGTCGAAAGACTGCC (((.(((....))).))) | -42.8 kcal/mol | 56.8 °C
42 | GGCCTAACGAAAGTTGCC (((..(((....)))))) | -20.9 kcal/mol | 38.7 °C
43 | GGCCTCCCGAAAGGGGCC (((..(((....)))))) | -18.7 kcal/mol | 59.1 °C
44 | GGCCTCCGAAAGGAGCC (((.(((....)))))) | -16.5 kcal/mol | 62.4 °C
45 | GGCCTCCGAAAGGATGCC (((.(((....))).))) | -37.2 kcal/mol | 56.5 °C
46 | GGCCTCGAAAGAGACGCC ((((((....)))..))) | -24.3 kcal/mol | 47.7 °C

Row | Sequence | folding enthalpy [1] | Tm [2]
47 | GGCCTCGAAAGAGAGCC ((((((....))).))) | -37.5 kcal/mol | 58.1 °C
48 | GGCCTCGAAAGAGAGGCC ((((((....)))..))) | -29.1 kcal/mol | 66.9 °C
49 | GGCCTCGAAAGAGTAGCC ((((((....)))..))) | -25.9 kcal/mol | 49.2 °C
50 | GGCCTCGAAAGAGTCGCC ((((((....)))..))) | -23.3 kcal/mol | 45 °C
51 | GGCCTCGAAAGAGTTGCC ((((((....)))..))) | -17.2 kcal/mol | 45.5 °C
52 | GGCCTGCGAAAGCACGCC (((.(((....))).))) | -37.6 kcal/mol | 53.4 °C
53 | GGCCTGGGAAACCGGGCC ((((.((....)).)))) | -30.6 kcal/mol | 66.3 °C
54 | GGCCTTCGAAAGAAGCC (((.(((....)))))) | -27.6 kcal/mol | 51.4 °C
55 | GGCCTTGGAAACAGGGTC (.((.((....)).)).) | -25 kcal/mol | 37.6 °C
56 | GGCGACGAAAGTCAAGCC ((((((....)))..))) | -39.6 kcal/mol | 54.7 °C
57 | GGCGACGAAAGTCAGGCC ((((((....)))..))) | -31.3 kcal/mol | 55.5 °C
58 | GGCGACGAAAGTCCAGCC ((((((....)))..))) | -27.1 kcal/mol | 51.1 °C
59 | GGCGACGAAAGTCCTGCC ((((((....)))..))) | -20.4 kcal/mol | 46 °C
60 | GGCGACGAAAGTCGGGCC ((((((....)))..))) | -11 kcal/mol | 53.3 °C
61 | GGCGACGCGAAAGCGGCC (((..(((....)))))) | -11.1 kcal/mol | 57.6 °C
62 | GGCGAGCCGAAAGGCGCC (((..(((....)))))) | -13.1 kcal/mol | 65 °C
63 | GGCGAGGCGAAAGCCGCC (((..(((....)))))) | -17.3 kcal/mol | 66.9 °C
64 | GGCGAGGGAAACTTCGCC (((((.(....).))))) | -50.1 kcal/mol | 57.4 °C
65 | GGCGATCGAAAGATAGCC (((.(((....))).))) | -47 kcal/mol | 58 °C
66 | GGCGATGGAAACATCACC ((.((((....)))).)) | -30.3 kcal/mol | 46.2 °C
67 | GGCGCAACGAAAGTTGCC (((..(((....)))))) | -8.29 kcal/mol | 47 °C
68 | GGCGCACGAAAGTGGCC (((.(((....)))))) | -18.3 kcal/mol | 59.9 °C
